Laboratory results reported in publication PMC2765529 (Journal of medicinal chemistry, 2009).
“And” between values parts separate entries of the source, which are not always exact repeats. Equal entries are not always repeated. Structures can show the parent of a compound that is named as a salt.

Assays:
[1] = Tissue biodistribution and regional brain uptake in rats; assay type: in vivo, male Sprague-Dawley rats; details: for Blood uptake: i.v., mean ± SD
human VAChT = molecular target: T1, human VAChT (Homo sapiens, UniProt Q16572); test: VAChT binding, competition against [^3H]vesamicol; details: for Ki: VAChT (Ki [nM]), [^3H]vesamicol competition, mean ± SEM
T1 sequence (Q16572 1-532): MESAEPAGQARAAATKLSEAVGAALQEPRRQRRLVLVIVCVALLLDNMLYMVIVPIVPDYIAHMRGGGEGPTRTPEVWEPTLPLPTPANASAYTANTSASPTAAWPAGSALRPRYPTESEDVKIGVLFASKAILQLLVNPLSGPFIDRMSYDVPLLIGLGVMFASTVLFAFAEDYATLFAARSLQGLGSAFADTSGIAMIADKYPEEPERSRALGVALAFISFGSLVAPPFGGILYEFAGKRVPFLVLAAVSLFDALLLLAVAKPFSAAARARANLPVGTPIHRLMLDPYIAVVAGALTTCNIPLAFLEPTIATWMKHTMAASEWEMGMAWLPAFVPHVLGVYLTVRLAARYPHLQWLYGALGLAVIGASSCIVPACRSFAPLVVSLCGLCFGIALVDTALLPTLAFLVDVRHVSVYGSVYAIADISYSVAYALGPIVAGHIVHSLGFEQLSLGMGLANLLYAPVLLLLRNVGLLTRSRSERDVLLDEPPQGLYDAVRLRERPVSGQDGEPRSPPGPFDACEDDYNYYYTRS

[2] = Ex vivo autoradiography of rat brain; assay type: in vivo, male Sprague-Dawley rat; details: rat sacrificed 1 h p.i., 1 mm coronal sections
How it was run: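 A single mature male Sprague-Dawley rat received ∼500 μCi of the 18F-labelled test compound by tail-vein injection under isoflurane/oxygen anaesthesia. The rat recovered and was euthanised 1 h later. The brain was taken out quickly and set in a metal brain matrix with 1 mm slots. A 1.0 mm slice through the striatum was imaged by flatbed scanner and by electronic autoradiography.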

[3] = 5 min p.i., rat brain dissection

## O=C(c1ccc([18F])cc1)C1CCN([C@@H]2Cc3ccccc3C[C@H]2O)CC1 (racemic) [(±)-[^18F]9e, (±)-trans-2-Hydroxy-3-(4-(4-[^18F]fluorobenzoyl)piperidino)tetralin]
[1]; 5 min p.i.
  Bone uptake: 0.307 ± 0.011 %ID/g
  Brain uptake: 0.606 ± 0.100 %ID/g
  Fat uptake: 0.088 ± 0.026 %ID/g
  Heart uptake: 0.328 ± 0.014 %ID/g
  Liver uptake: 1.939 ± 0.382 %ID/g
  Muscle uptake: 0.079 ± 0.015 %ID/g
[1]; 5 min p.i., n=4 rats
  Blood uptake: 0.122 ± 0.023 %ID/g
[1]; 5 min p.i., listed as racemic [^18F]9e
  Bone uptake: 0.31 %ID/g
[1]; 30 min p.i.
  Bone uptake: 0.445 ± 0.032 %ID/g
  Brain uptake: 0.153 ± 0.044 %ID/g
  Fat uptake: 0.177 ± 0.039 %ID/g
  Heart uptake: 0.141 ± 0.005 %ID/g
  Liver uptake: 1.504 ± 0.271 %ID/g
  Lung uptake: 0.553 ± 0.056 %ID/g
  Muscle uptake: 0.071 ± 0.006 %ID/g
[1]; 30 min p.i., n=4 rats
  Blood uptake: 0.071 ± 0.009 %ID/g
[1]; 1 h p.i.
  Bone uptake: 0.623 ± 0.080 %ID/g
  Brain uptake: 0.095 ± 0.012 %ID/g
  Fat uptake: 0.196 ± 0.035 %ID/g
  Heart uptake: 0.094 ± 0.008 %ID/g
  Lung uptake: 0.346 ± 0.045 %ID/g
  Muscle uptake: 0.076 ± 0.012 %ID/g
[1]; 1 h p.i., n=4 rats
  Blood uptake: 0.043 ± 0.003 %ID/g
[1]; 2 h p.i.
  Bone uptake: 0.739 ± 0.044 %ID/g
  Brain uptake: 0.059 ± 0.008 %ID/g
  Fat uptake: 0.173 ± 0.042 %ID/g
  Heart uptake: 0.056 ± 0.007 %ID/g
  Kidney uptake: 0.853 ± 0.171 %ID/g
  Liver uptake: 1.188 ± 0.158 %ID/g
  Lung uptake: 0.223 ± 0.014 %ID/g
  Muscle uptake: 0.047 ± 0.006 %ID/g
[1]; 2 h p.i., n=4 rats
  Blood uptake: 0.027 ± 0.004 %ID/g

## O=C(c1ccccc1)C1CCN([C@@H]2Cc3ccccc3C[C@H]2O)CC1 (racemic) [Compound 9a, (±)-trans-2-Hydroxy-3-(4-benzoylpiperidino)tetralin hydrochloride]
Human VAChT
  IC50: 4.3 ± 1 nM

## O=C(c1ccc(Br)cc1)C1CCN([C@@H]2Cc3ccccc3C[C@H]2O)CC1 (racemic) [Compound 9b, (±)-trans-2-Hydroxy-3-(4-(4-bromobenzoyl)piperidino)tetralin hydrochloride]
Human VAChT
  IC50: 0.25 ± 0.02 nM

## Nc1ccc(C(=O)C2CCN([C@@H]3Cc4ccccc4C[C@H]3O)CC2)cc1 (racemic) [Compound 9c, (±)-trans-2-Hydroxy-3-(4-(4-aminobenzoyl)piperidino)tetralin]
Human VAChT
  IC50: 1.68 ± 0.04 nM

## O=C(c1ccc([N+](=O)[O-])cc1)C1CCN([C@@H]2Cc3ccccc3C[C@H]2O)CC1 (racemic) [Compound 9d, (±)-trans-2-Hydroxy-3-(4-(4-nitrobenzoyl)piperidino)tetralin]
Human VAChT
  IC50: 0.48 ± 0.03 nM

## O=C(c1ccc(F)cc1)C1CCN([C@@H]2Cc3ccccc3C[C@H]2O)CC1 (relative stereo) [(±)9e, (±)-trans-2-Hydroxy-3-(4-(4-fluorobenzoyl)piperidino)tetralin]
Human VAChT
  IC50: 2.7 ± 0.4 nM
  Ki: 2.7 ± 0.4 nM

## O=C(c1ccc(F)cc1)C1CCN([C@@H]2Cc3ccccc3C[C@H]2O)CC1 (single isomer, unassigned) [(+)-9e]
Human VAChT
  Ki: 108 ± 15 nM

## (+)-trans-2-Hydroxy-3-(4-(4-[^18F]fluorobenzoyl)piperidino)tetralin [(+)-[^18F]9e]
[1]; 5 min p.i.
  Bone uptake: 0.187 ± 0.015 %ID/g
  Brain uptake: 0.350 ± 0.040 %ID/g
  Fat uptake: 0.052 ± 0.017 %ID/g
  Heart uptake: 0.194 ± 0.006 %ID/g
  Kidney uptake: 0.791 ± 0.123 %ID/g
  Liver uptake: 1.849 ± 0.566 %ID/g
  Lung uptake: 0.904 ± 0.161 %ID/g
  Muscle uptake: 0.047 ± 0.010 %ID/g
  Ratio Striatum: Cerebellum: 1.15 ± 0.04
  Ratio Striatum: Cortex: 0.92 ± 0.02
  Ratio Striatum: Hippocampus: 0.99 ± 0.04
  Ratio Striatum: Total Brain: 1.02 ± 0.03
[1]; 5 min p.i., n=4 rats
  Blood uptake: 0.136 ± 0.020 %ID/g
[1]; 5 min p.i., %ID/g striatum divided by %ID/g non-striatal tissue, n=4 rats
  Ratio Striatum: Blood: 2.67 ± 0.57
[1]; 30 min p.i.
  Bone uptake: 0.277 ± 0.080 %ID/g
  Brain uptake: 0.071 ± 0.012 %ID/g
  Fat uptake: 0.108 ± 0.053 %ID/g
  Heart uptake: 0.094 ± 0.013 %ID/g
  Kidney uptake: 0.416 ± 0.048 %ID/g
  Liver uptake: 1.239 ± 0.271 %ID/g
  Lung uptake: 0.332 ± 0.073 %ID/g
  Muscle uptake: 0.051 ± 0.010 %ID/g
  Ratio Striatum: Blood: 0.95 ± 0.18
  Ratio Striatum: Cerebellum: 1.3 ± 0.07
  Ratio Striatum: Cortex: 1.08 ± 0.09
  Ratio Striatum: Hippocampus: 0.93 ± 0.03
  Ratio Striatum: Total Brain: 1.13 ± 0.04
[1]; 30 min p.i., n=4 rats
  Blood uptake: 0.087 ± 0.016 %ID/g
[1]; 1 h p.i.
  Bone uptake: 0.399 ± 0.078 %ID/g
  Brain uptake: 0.041 ± 0.002 %ID/g
  Fat uptake: 0.154 ± 0.065 %ID/g
  Heart uptake: 0.051 ± 0.005 %ID/g
  Kidney uptake: 0.291 ± 0.032 %ID/g
  Liver uptake: 0.814 ± 0.120 %ID/g
  Lung uptake: 0.188 ± 0.035 %ID/g
  Muscle uptake: 0.034 ± 0.008 %ID/g
  Ratio Striatum: Blood: 0.9 ± 0.23
  Ratio Striatum: Cerebellum: 1.17 ± 0.12
  Ratio Striatum: Cortex: 0.95 ± 0.09
  Ratio Striatum: Hippocampus: 0.98 ± 0.14
  Ratio Striatum: Total Brain: 1.02 ± 0.09
[1]; 1 h p.i., n=4 rats
  Blood uptake: 0.048 ± 0.007 %ID/g
[1]; 2 h p.i.
  Bone uptake: 0.532 ± 0.096 %ID/g
  Brain uptake: 0.022 ± 0.004 %ID/g
  Fat uptake: 0.150 ± 0.062 %ID/g
  Heart uptake: 0.031 ± 0.006 %ID/g
  Kidney uptake: 0.194 ± 0.027 %ID/g
  Liver uptake: 0.692 ± 0.081 %ID/g
  Lung uptake: 0.112 ± 0.023 %ID/g
  Muscle uptake: 0.022 ± 0.005 %ID/g
  Ratio Striatum: Blood: 0.87 ± 0.11
  Ratio Striatum: Cerebellum: 1.14 ± 0.09
  Ratio Striatum: Cortex: 0.91 ± 0.15
  Ratio Striatum: Hippocampus: 0.99 ± 0.08
  Ratio Striatum: Total Brain: 1.04 ± 0.06
[1]; 2 h p.i., n=4 rats
  Blood uptake: 0.027 ± 0.002 %ID/g

## (-)-trans-2-Hydroxy-3-(4-(4-[^18F]fluorobenzoyl)piperidino)tetralin [(-)-[^18F]9e]
[1]; 5 min p.i.
  Bone uptake: 0.334 ± 0.047 %ID/g
  Brain uptake: 0.823 ± 0.091 %ID/g
  Fat uptake: 0.132 ± 0.095 %ID/g
  Heart uptake: 0.321 ± 0.027 %ID/g
  Kidney uptake: 2.02 %ID/g and 2.018 ± 0.448 %ID/g
  Muscle uptake: 0.091 ± 0.018 %ID/g
[1]; 5 min p.i., n=4 rats
  Blood uptake: 0.073 ± 0.010 %ID/g
[1]; [3]
  Initial uptake in cerebellum: 0.743 %ID/g
  Initial uptake in cortex: 0.911 %ID/g
  Initial uptake in hippocampus: 0.837 %ID/g
  Initial uptake in striatum: 0.911 %ID/g
[1]; 30 min p.i.
  Bone uptake: 0.157 ± 0.004 %ID/g
  Brain uptake: 0.226 ± 0.014 %ID/g
  Fat uptake: 0.207 ± 0.018 %ID/g
  Heart uptake: 0.109 ± 0.014 %ID/g
  Kidney uptake: 1.896 ± 0.333 %ID/g
  Lung uptake: 0.481 ± 0.088 %ID/g
  Muscle uptake: 0.080 ± 0.008 %ID/g
[1]; 30 min p.i., n=4 rats
  Blood uptake: 0.037 ± 0.002 %ID/g
[1]; 1 h p.i.
  Bone uptake: 0.148 ± 0.015 %ID/g
  Brain uptake: 0.124 ± 0.013 %ID/g
  Fat uptake: 0.241 ± 0.021 %ID/g
  Heart uptake: 0.066 ± 0.008 %ID/g
  Kidney uptake: 1.298 ± 0.372 %ID/g
  Lung uptake: 0.327 ± 0.022 %ID/g
  Muscle uptake: 0.056 ± 0.010 %ID/g
[1]; 1 h p.i., n=4 rats
  Blood uptake: 0.029 ± 0.005 %ID/g
[1]; 2 h p.i.
  Bone uptake: 0.138 ± 0.006 %ID/g
  Brain uptake: 0.095 ± 0.016 %ID/g
  Fat uptake: 0.249 ± 0.036 %ID/g
  Heart uptake: 0.047 ± 0.009 %ID/g
  Kidney uptake: 1.339 ± 0.160 %ID/g
  Lung uptake: 0.199 ± 0.032 %ID/g
  Muscle uptake: 0.035 ± 0.007 %ID/g
[1]; 2 h p.i., n=4 rats
  Blood uptake: 0.020 ± 0.002 %ID/g
[2]
  accumulation in the cortex (autoradiogram): moderate accumulation
  accumulation in the striatum (autoradiogram): high accumulation
